High-throughput results from PubChem BioAssay.
In the library only some 8.4% were active in any assay of this set; here they are far more common.
Ecoli tolC: growth inhibitors of E. coli tolC mutant, primary screen, strain BW25113 ΔtolC::kan, 384-well. OD615. growth inhibition, % at 10 µM (by protocol). hit rate 2.2% among 65,000;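 active means growth inhibition at or above a cutoff equal to the mean over every tested compound plus 3 SD, cut at about 60% in these data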;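 further: growth measured after 20 h incubation at 37 °C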
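test system = E. coli BW25113 ΔtolC::kan bacteria | medium = LB with kanamycin 50 µg/mL | signal = OD at 615 nm | schedule = 37 °C, 20 h exposure | evaluation = % inhibition of E. coli growth | compound dosing = one dose of 10 µM final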
Cav32 inh: Cav3.2 calcium influx blockers – cell-based, Fluo-4 calcium fluorescence, FDSS, MLSMR library, primary screen; Voltage-dependent T-type calcium channel subunit alpha-1H (Homo sapiens), O95180; Cav3.2-expressing cells; stronger effect = lower value; B-score at 10 µM; hit rate 4% among 100,000;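 active means single-dose well whose peak fluorescence ratio is a statistical outlier from its plate by either plate-standardised score or position-corrected B-score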
PostGolgi ctrl: growth inhibition of yeast control strain, primary screen, counter-screen for post-Golgi transport modulator project. efflux-deficient yeast background strain, growth absorbance A615, 16 h. inhibition, % at 10 µM. hit rate 5% among 98,000. AID 738, 2007
E coli WT exp: growth inhibitors of wild-type E. coli, primary screen, strain BW25113, expanded library, OD600; OD600 absorbance; growth inhibition, % at 100 µM; hit rate 0.15% among 98,000;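 active means growth inhibition above about 50% at one test dose, limit read from the data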;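 further: growth measured after 20 h incubation at 37 °C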
PostGolgi yeast: phenotypic screen on post-Golgi transport, primary screen | AID 739, 2007 | post-Golgi transport phenotypic cell assay | inhibition, % at 10 µM | hit rate 0.9% among 98,000;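 further: yeast cells grown in 1536-well plates; yeast grown about 18 h at 30C before absorbance read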
* hit, by the source's call; . = no result given. Unless noted, no stated cut-off is given here; in the data, active means inhibition above about 30%; inactive means the rest.

SMILES | Ecoli tolC | Cav32 inh | PostGolgi ctrl | E coli WT exp | PostGolgi yeast
Cc1ccc(C2CC2C(=O)NNC(=S)Nc2ccc(Cl)cc2)cc1 (stereo not drawn) | . | -10* | . | . | .
COc1ccc(N2CCN(C(=O)CSc3nnc(Cn4nnc5ccccc54)n3C)CC2)cc1 | -20 | 0.11 | 28 | 5 | -7
CC(=O)c1c(C)[nH]c(C(=O)COc2ccc(C#N)cc2)c1C | . | 0.15 | 32* | -4 | 3
COC(=O)C1=C(C)NC(C)=C(C(=O)OCCN(C)Cc2ccccc2)C1c1cccc([N+](=O)[O-])c1 (stereo not drawn) | . | -4.1* | . | . | .
N#Cc1nc(COc2ccccc2F)oc1NCCc1ccccc1 | 100* | . | 23 | 7 | -6
COc1ccc(CCN(Cc2cc3cc(C)c(C)cc3nc2Cl)C(=O)C2CC2)cc1 | . | -2.6 | 20 | -15 | -3
CCn1cc(Cl)c(C(=O)N2N=C3/C(=C/c4cccs4)CCCC3C2c2cccs2)n1 (stereo not drawn) | . | -5.6* | . | . | .
C[C@]1(C(=O)NCc2cc(F)cc(C(F)(F)F)c2)C=C[C@@H](Cc2ccccc2)N1C(=O)c1ccccc1 | . | -2.7 | . | . | .
C/C(=N\OCC(=O)N/N=C/c1ccccc1O)c1cccs1 | . | -4.3* | 0 | 8 | 3
CN(C(=O)COC(=O)c1ccccc1Nc1ccccc1)C1CCS(=O)(=O)C1 (stereo not drawn) | 8 | 0.061 | 13 | -4 | -6
CC(=O)C1=C(C)NC(SCC(N)=O)=C(C#N)C1C (stereo not drawn) | . | -0.64 | -5 | 6 | 1
CC1CCCCC1n1c(=S)[nH]c2ccccc2c1=O (stereo not drawn) | 100* | 0.0037 | 53* | -2 | 7
CCOC(=O)N1CCN(C(=O)Cc2ccsc2)CC1 | -10 | -1.2 | 9 | -2 | -7
CCOC(=O)Cn1c(=O)oc2cc(S(=O)(=O)N3CCc4ccccc43)ccc21 | 28 | . | 20 | -2 | -7
CCCCn1c2nc3ccccc3nc2c2c(=O)n(CC(C)C)cnc21 | 12 | . | . | . | .
O=C1C=C(c2ccc(F)nc2)CCC1 | . | -0.033 | . | . | .
CC(=O)N(Cc1ccco1)C1(C(=O)NC2CCCCC2)CCCCC1 | -2 | -0.2 | -7 | 1 | -2
O=C(NN1C(=O)c2ccccc2NC1c1ccccc1OCc1ccccc1)c1ccncc1 (stereo not drawn) | . | 0.092 | 4 | 3 | -1
C=CCn1c(COc2cccc3ccc(C)nc23)nnc1SCC(=O)OC | -4 | 0.21 | 4 | 4 | 30*
O=S(=O)(c1ccccc1)c1nc(Nc2ccccc2N2CCOCC2)sc1Cl | 43 | -5.3* | 27 | -18 | 6
S=c1[nH]nc(-c2ccco2)n1/N=C/c1ccc(Cl)cc1Cl | . | 0.049 | 39* | -3 | -6
CCOC(=O)C1=C(C)NC(C)=C(C(=O)OCC)C1C(=O)OCC(=O)NC(C)C | . | -0.24 | 11 | 0 | 10
CCOc1ccc2nc(NC(=O)C3CCCN(S(=O)(=O)c4cccs4)C3)sc2c1 (stereo not drawn) | 63* | -1.6 | 48* | -9 | 75*
CCOc1ccc(NC(=O)N(C2CCCCC2)C(C)c2ccncc2)cc1 (stereo not drawn) | -17 | . | 23 | -3 | 23
Cc1ccc(-c2noc(CN(C(=O)Cc3ccccc3)C(C)C)n2)cc1 | . | -3.4 | 16 | 0 | -4
SMILES | Ecoli tolC | Cav32 inh | PostGolgi ctrl | E coli WT exp | PostGolgi yeast
CCc1cc2c(C)cc(=O)oc2cc1OC(=O)C1CCCN1C(=O)OC(C)(C)C (stereo not drawn) | 14 | -0.82 | 20 | 9 | 10
COc1cc(-c2nn3c(Cc4ccccc4)nnc3s2)cc(OC)c1OC | 2 | -0.018 | 43* | -3 | 20
CCOC(=O)c1c(N)sc2c(O)c(Br)ccc12 | 12 | 1.4 | 49* | 12 | 12
Cc1cc(=O)oc2cc(OCC(=O)NCCCN3CCOCC3)ccc12 | -10 | . | 7 | 8 | 2
Cc1cccc(Cc2cnc(NC(=O)c3ccc(C)o3)s2)c1 | . | -6* | 9 | -11 | 2
CCOc1ccc(C2=Cc3cc(OC)c(OC)cc3C(=C(Cl)Cl)O2)cc1 | . | 0.025 | 1 | 7 | -3
CCCN1C2=NCCN2c2ccccc21 | -6 | 0.094 | -7 | 10 | -5
Cc1ccc(CO/N=C\Cc2snc(Sc3ncc(C(F)(F)F)cc3Cl)c2C#N)cc1 | . | -1.8 | 15 | -24 | -5
CC1=C(C(=O)Nc2ccccc2)C(c2ccccn2)n2ncnc2N1 (stereo not drawn) | . | -0.021 | 10 | 10 | 1
CCOc1ccc2nc(NC(=O)CN3CCC(n4nnc5cc(C(F)(F)F)ccc54)CC3)sc2c1 | . | -0.43 | 35* | -4 | -1
COc1cc(-c2cn(S(=O)(=O)c3cccc4nsnc34)nc2N)cc(OC)c1OC | . | 0.063 | 7 | -3 | 4
Cc1cccc(N(CC(=O)NC2CCCCC2)C(=O)CCC(=O)Nc2ccccn2)c1 | 0 | -4.2* | . | . | .
